Measured values: ChEMBL document CHEMBL4229489, “Synthesis and evaluation of camphor and cytisine-based cyanopyrrolidines as DPP-IV inhibitors for the treatment of type 2 diabetes mellitus” (Bioorg Med Chem, 2018)
The source made the active and inactive calls. The rule behind the calls is not given here.

Tests used:
Dipeptidyl peptidase 4 = Dipeptidyl peptidase 4 (Homo sapiens, UniProt P27487); assay: Inhibition of recombinant human DPP4 using H-Gly-Pro-AMC as substrate measured after 10 mins
Mus musculus = assay: Hypoglycemic activity in albino CD-1 mouse assessed as reduction in blood glucose level at 10 mg/kg, po pretreated for 0.5 hrs followed by glucose challenge and measured after 30 to 90 mins by OGTT; type: functional, organism-based
Summary of the method: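 Male CD-1 albino mice, 25–35 g, randomized by weight into groups of 5, fasted 12 h. Compounds mixed with a few drops of Tween 80 or DMSO, dissolved in distilled water, given orally at 10 mg/kg 0.5 h before an oral glucose load (2.5 g/kg). Controls got vehicle only. Blood glucose read by glucometer at 0, 30, 60, 90 min. Mean ± SD, n = 5.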

Dipeptidyl peptidase 4, sequence (P27487 whole entry): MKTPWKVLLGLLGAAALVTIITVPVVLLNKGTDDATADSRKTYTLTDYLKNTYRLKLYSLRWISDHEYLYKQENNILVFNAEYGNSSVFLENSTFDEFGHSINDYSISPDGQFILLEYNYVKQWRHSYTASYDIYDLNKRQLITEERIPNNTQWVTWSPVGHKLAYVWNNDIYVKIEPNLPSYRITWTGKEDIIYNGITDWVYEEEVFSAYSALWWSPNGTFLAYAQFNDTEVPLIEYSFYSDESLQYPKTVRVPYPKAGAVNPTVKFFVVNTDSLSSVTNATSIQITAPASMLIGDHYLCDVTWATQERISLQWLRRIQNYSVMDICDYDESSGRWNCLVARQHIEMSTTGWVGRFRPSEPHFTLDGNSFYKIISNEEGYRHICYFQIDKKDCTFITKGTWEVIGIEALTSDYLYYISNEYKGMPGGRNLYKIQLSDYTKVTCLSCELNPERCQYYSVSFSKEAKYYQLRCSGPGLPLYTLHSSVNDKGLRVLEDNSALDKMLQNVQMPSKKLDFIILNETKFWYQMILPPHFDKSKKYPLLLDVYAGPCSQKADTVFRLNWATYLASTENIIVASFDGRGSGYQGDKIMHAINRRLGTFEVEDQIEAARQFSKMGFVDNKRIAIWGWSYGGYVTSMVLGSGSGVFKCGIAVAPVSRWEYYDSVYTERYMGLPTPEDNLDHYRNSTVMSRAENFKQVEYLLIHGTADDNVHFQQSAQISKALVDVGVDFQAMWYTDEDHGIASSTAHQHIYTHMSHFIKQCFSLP

| Compound | IC50 (Dipeptidyl peptidase 4) | Activity (Mus musculus) |
| --- | --- | --- |
| N#C[C@@H]1CCCN1C(=O)CN1C[C@H]2C[C@H](C1)c1c(Cl)cc(Cl)c(=O)n1C2 | Not Active | inactive |
| CC1(C)[C@H]2CC[C@]1(C)[C@@H](O)[C@H]2NCC(=O)N1CCC[C@H]1C#N (stereo in doubt) | – | Active |
| CC12CCC([C@H](NCC(=O)N3CCC[C@H]3C#N)C1=O)C2(C)C (single isomer, unassigned) | – | Active |
| N#C[C@@H]1CCCN1C(=O)CNC12CC3CC(CC(O)(C3)C1)C2 | – | Active |
| N#C[C@@H]1CCCN1C(=O)CN1C[C@H]2C[C@H](C1)c1cccc(=O)n1C2 | Not Active | inactive |
| CC1(C)[C@@H]2CC[C@@]1(C)[C@H](NCC(=O)N1CCC[C@H]1C#N)C2 | – | Active |
| CC1(C)[C@H]2CC[C@]1(C)[C@@H](NCC(=O)N1CCC[C@H]1C#N)C2 | – | Active |
| N#C[C@@H]1CCCN1C(=O)CN1C[C@H]2C[C@H](C1)c1c(Cl)ccc(=O)n1C2 | Not Active | inactive |
| N#C[C@@H]1CCCN1C(=O)CN1C[C@H]2C[C@H](C1)c1ccc([N+](=O)[O-])c(=O)n1C2 | Not Active | inactive |
| N#C[C@@H]1CCCN1C(=O)CN1C[C@H]2C[C@H](C1)c1c(Br)cc(Br)c(=O)n1C2 | Not Active | inactive |
